Assay results taken from ChEMBL document CHEMBL1126582, “Symmetry-based inhibitors of HIV protease. Structure-activity studies of acylated 2,4-diamino-1,5-diphenyl-3-hydroxypentane and 2,5-diamino-1,6-diphenylhexane-3,4-diol” (J Med Chem, 1993).
Values after ≈ are worked out from the molar mass of the structure shown.

Columns and labels:
[1] = molecular target: Human immunodeficiency virus type 1 protease (Human immunodeficiency virus 1, UniProt Q72874); test: Inhibition of purified recombinant HIV-1 protease in a fluorogenic assay
Method in brief: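 Purified recombinant HIV-1 protease, with cleavage of the fluorogenic substrate DABCYL-[…]-Pro-Ile-Val-Gln-EDANS as read-out. Value is the inhibitor concentration giving 50% inhibition of protease activity.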

[2] = tested on: Human immunodeficiency virus 1; test: In vitro for inhibition of cytopathic effect of HIV-1 3B in MT-4 lymphocytes.; type: functional, organism-based
Method in brief: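 MT-4 lymphocytes were infected with HIV-1 3B at an MOI of either 0.001 or 0.032 tissue culture infective dose per cell. EC50 is the concentration preventing 50% of viral cytopathic effect, from a single triplicate assay. No effect means no activity up to 100 μM or up to the cytotoxic concentration.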

[3] = Estimated solubility (buffer pH 7.4); type: ADME; details: read-out: S
Method in brief: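 Solubility was estimated in pH 7.4 phosphate buffer.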

MT4 = test: In vitro for cytotoxicity in MT-4 lymphocytes in the absence of HIV infection.; type: functional; details: Homo sapiens
Method in brief: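 Uninfected MT-4 lymphocytes were cultured with compound. CC50 is the concentration at which 50% of cells remain viable.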

Compound	IC50 [1]	EC50 [2]	solubility [3]	CC50 (MT4)
CC(C)[C@H](NC(=O)N(C)Cc1cccnc1)C(=O)N[C@@H](Cc1ccccc1)[C@@H](O)[C@@H](O)[C@H](Cc1ccccc1)NC(=O)[C@H](NC(=O)N(C)Cc1cccnc1)C(C)C	1.6 nM	5700 nM	338 µg/mL (≈ 425 µM)	> 100000 nM
CC(C)[C@H](NC(=O)N(C)Cc1ccccn1)C(=O)N[C@@H](Cc1ccccc1)[C@@H](O)[C@H](O)[C@H](Cc1ccccc1)NC(=O)[C@H](NC(=O)N(C)Cc1ccccn1)C(C)C	< 1 nM	270 nM	197 µg/mL (≈ 248 µM)	> 100000 nM
CC(C)[C@H](NC(=O)N(C)Cc1ccccn1)C(=O)N[C@@H](Cc1ccccc1)[C@@H](O)[C@@H](O)[C@H](Cc1ccccc1)NC(=O)[C@H](NC(=O)N(C)Cc1ccccn1)C(C)C	1.66 nM	1500 nM	225 µg/mL (≈ 283 µM)	> 100000 nM
CC(C)[C@H](NC(=O)/C=C/c1cccnc1)C(=O)N[C@@H](Cc1ccccc1)C(O)[C@H](Cc1ccccc1)NC(=O)[C@H](NC(=O)/C=C/c1cccnc1)C(C)C (stereo partly drawn)	2.2 nM	2800 nM	4.9 µg/mL (≈ 6.7 µM)	> 100000 nM
CC(C)[C@H](NC(=O)CN1CCOCC1)C(=O)N[C@@H](Cc1ccccc1)[C@@H](O)[C@@H](O)[C@H](Cc1ccccc1)NC(=O)[C@H](NC(=O)CN1CCOCC1)C(C)C	7.5 nM	–	–	–
CC(C)[C@H](NC(=O)N(C)CCc1ccccn1)C(=O)N[C@@H](Cc1ccccc1)[C@@H](O)[C@H](O)[C@H](Cc1ccccc1)NC(=O)[C@H](NC(=O)N(C)CCc1ccccn1)C(C)C	5.2 nM	4200 nM	66 µg/mL (≈ 80.2 µM)	61000 nM
CC(C)[C@H](NC(=O)CCN1CCOCC1)C(=O)N[C@@H](Cc1ccccc1)[C@@H](O)[C@@H](O)[C@H](Cc1ccccc1)NC(=O)[C@H](NC(=O)CCN1CCOCC1)C(C)C	23 nM	53000 nM	> 1050 µg/mL	> 100000 nM
CC(C)[C@H](NC(=O)OCCN1CCOCC1)C(=O)N[C@@H](Cc1ccccc1)C(O)[C@H](Cc1ccccc1)NC(=O)[C@H](NC(=O)OCCN1CCOCC1)C(C)C (stereo partly drawn)	180 nM	–	273 µg/mL (≈ 349 µM)	–
CC(C)[C@H](NC(=O)OCc1ccccn1)C(=O)N[C@@H](Cc1ccccc1)[C@@H](O)[C@H](Cc1ccccc1)NC(=O)[C@H](NC(=O)OCc1ccccc1)C(C)C	3 nM	2200 nM	0.6 µg/mL (≈ 0.813 µM)	> 100000 nM
CC(C)[C@H](NC(=O)/C=C/c1ccccn1)C(=O)N[C@@H](Cc1ccccc1)[C@@H](O)[C@@H](O)[C@H](Cc1ccccc1)NC(=O)[C@H](NC(=O)/C=C/c1ccccn1)C(C)C	< 1 nM	1100 nM	6.8 µg/mL (≈ 8.94 µM)	> 100000 nM
CC(C)[C@H](NC(=O)OCc1ccccc1)C(=O)N[C@@H](Cc1ccccc1)[C@@H](O)[C@H](Cc1ccccc1)NC(=O)[C@H](NC(=O)OCc1ccccc1)C(C)C	–	–	> 0.03 µg/mL	> 100000 nM
CC(C)[C@H](NC(=O)OCc1ccccc1)C(=O)N[C@@H](Cc1ccccc1)[C@H](O)[C@H](O)[C@H](Cc1ccccc1)NC(=O)[C@H](NC(=O)OCc1ccccc1)C(C)C	< 1 nM	70 nM	–	> 100000 nM
CC(C)[C@H](NC(=O)OCc1ccncc1)C(=O)N[C@@H](Cc1ccccc1)[C@H](O)[C@H](O)[C@H](Cc1ccccc1)NC(=O)[C@H](NC(=O)OCc1ccncc1)C(C)C	2.3 nM	600 nM	0.62 µg/mL (≈ 0.806 µM)	> 100000 nM
CC(C)[C@H](NC(=O)N(C)CCc1ccccn1)C(=O)N[C@@H](Cc1ccccc1)[C@@H](O)[C@@H](O)[C@H](Cc1ccccc1)NC(=O)[C@H](NC(=O)N(C)CCc1ccccn1)C(C)C	22 nM	13000 nM	355 µg/mL (≈ 431 µM)	> 100000 nM
CC(C)[C@H](NC(=O)N(C)Cc1nc2ccccc2[nH]1)C(=O)N[C@@H](Cc1ccccc1)[C@@H](O)[C@@H](O)[C@H](Cc1ccccc1)NC(=O)[C@H](NC(=O)N(C)Cc1nc2ccccc2[nH]1)C(C)C	< 1 nM	5000 nM	12 µg/mL (≈ 13.7 µM)	55000 nM
CC(C)[C@H](NC(=O)N(C)Cc1nccs1)C(=O)N[C@@H](Cc1ccccc1)[C@@H](O)[C@@H](O)[C@H](Cc1ccccc1)NC(=O)[C@H](NC(=O)N(C)Cc1nccs1)C(C)C	1 nM	1700 nM	137 µg/mL (≈ 170 µM)	> 100000 nM
CC(C)[C@H](NC(=O)OCc1ccccn1)C(=O)N[C@@H](Cc1ccccc1)[C@@H](O)[C@H](O)[C@H](Cc1ccccc1)NC(=O)[C@H](NC(=O)OCc1ccccn1)C(C)C	< 1 nM	60 nM	2.4 µg/mL (≈ 3.12 µM)	> 100000 nM
CC(C)[C@H](NC(=O)OCc1ccccn1)C(=O)N[C@@H](Cc1ccccc1)[C@@H](O)[C@@H](O)[C@H](Cc1ccccc1)NC(=O)[C@H](NC(=O)OCc1ccccn1)C(C)C	< 1 nM	450 nM	5.4 µg/mL (≈ 7.02 µM)	> 100000 nM

Compound	IC50 [1]	EC50 [2]	solubility [3]	CC50 (MT4)
CC(C)[C@H](NC(=O)OCc1ccncc1)C(=O)N[C@@H](Cc1ccccc1)[C@@H](O)[C@@H](O)[C@H](Cc1ccccc1)NC(=O)[C@H](NC(=O)OCc1ccncc1)C(C)C	1.7 nM	610 nM	55 µg/mL (≈ 71.5 µM)	> 100000 nM
CC(C)[C@H](NC(=O)N(C)Cc1cscn1)C(=O)N[C@@H](Cc1ccccc1)[C@@H](O)[C@H](O)[C@H](Cc1ccccc1)NC(=O)[C@H](NC(=O)N(C)Cc1cscn1)C(C)C	< 1 nM	190 nM	159 µg/mL (≈ 197 µM)	> 100000 nM
CC(C)[C@H](NC(=O)N(C)CCc1ccccn1)C(=O)N[C@@H](Cc1ccccc1)[C@H](O)[C@H](O)[C@H](Cc1ccccc1)NC(=O)[C@H](NC(=O)N(C)CCc1ccccn1)C(C)C	31 nM	12000 nM	86 µg/mL (≈ 104 µM)	95000 nM
CC(C)[C@H](NC(=O)OCc1ccccc1)C(=O)N[C@@H](Cc1ccccc1)[C@@H](O)[C@H](O)[C@H](Cc1ccccc1)NC(=O)[C@H](NC(=O)OCc1ccccc1)C(C)C	< 1 nM	90 nM	–	> 100000 nM
CC(C)[C@H](NC(=O)N(C)Cc1ccccn1)C(=O)N[C@@H](Cc1ccccc1)[C@H](O)[C@@H](O)[C@H](Cc1ccccc1)NC(=O)[C@H](NC(=O)N(C)Cc1cccnc1)C(C)C	< 1 nM	480 nM	420 µg/mL (≈ 528 µM)	> 100000 nM
CC(C)[C@H](NC(=O)OCC1CCCCN1C)C(=O)N[C@@H](Cc1ccccc1)[C@@H](O)[C@H](Cc1ccccc1)NC(=O)[C@H](NC(=O)OCc1ccccc1)C(C)C (stereo partly drawn)	63 nM	–	19 µg/mL (≈ 25.1 µM)	–
CC(C)[C@H](NC(=O)OCc1cccnc1)C(=O)N[C@@H](Cc1ccccc1)[C@@H](O)[C@H](Cc1ccccc1)NC(=O)[C@H](NC(=O)OCc1ccccc1)C(C)C	4 nM	2800 nM	0.9 µg/mL (≈ 1.22 µM)	> 100000 nM
CC(C)[C@H](NC(=O)N(C)Cc1nccs1)C(=O)N[C@@H](Cc1ccccc1)[C@H](O)[C@H](O)[C@H](Cc1ccccc1)NC(=O)[C@H](NC(=O)N(C)Cc1nccs1)C(C)C	< 1 nM	390 nM	57 µg/mL (≈ 70.6 µM)	> 100000 nM
CC(C)[C@H](NC(=O)N(C)Cc1cccnc1)C(=O)N[C@@H](Cc1ccccc1)[C@@H](O)[C@H](O)[C@H](Cc1ccccc1)NC(=O)[C@H](NC(=O)N(C)Cc1cccnc1)C(C)C	< 1 nM	1700 nM	153 µg/mL (≈ 192 µM)	> 100000 nM
CC(C)[C@H](NC(=O)N(C)Cc1ccccn1)C(=O)N[C@@H](Cc1ccccc1)[C@H](O)[C@H](O)[C@H](Cc1ccccc1)NC(=O)[C@H](NC(=O)N(C)Cc1ccccn1)C(C)C	< 1 nM	170 nM	3.6 µg/mL (≈ 4.53 µM)	> 100000 nM
CC(C)[C@H](NC(=O)N(C)Cc1nc2ccccc2[nH]1)C(=O)N[C@@H](Cc1ccccc1)[C@@H](O)[C@H](O)[C@H](Cc1ccccc1)NC(=O)[C@H](NC(=O)N(C)Cc1nc2ccccc2[nH]1)C(C)C	< 1 nM	1700 nM	6.6 µg/mL (≈ 7.56 µM)	27000 nM
CC(C)[C@H](NC(=O)OCc1cccnc1)C(=O)N[C@@H](Cc1ccccc1)[C@@H](O)[C@@H](O)[C@H](Cc1ccccc1)NC(=O)[C@H](NC(=O)OCc1cccnc1)C(C)C	< 1 nM	440 nM	31 µg/mL (≈ 40.3 µM)	> 100000 nM
CC(C)[C@H](NC(=O)c1cc2ccccc2[nH]1)C(=O)N[C@@H](Cc1ccccc1)C(O)[C@H](Cc1ccccc1)NC(=O)[C@H](NC(=O)c1cc2ccccc2[nH]1)C(C)C (stereo partly drawn)	1.2 nM	8900 nM	–	58000 nM
CC(C)[C@H](NC(=O)OCc1cccnc1)C(=O)N[C@@H](Cc1ccccc1)[C@H](O)[C@H](O)[C@H](Cc1ccccc1)NC(=O)[C@H](NC(=O)OCc1cccnc1)C(C)C	< 1 nM	–	0.41 µg/mL (≈ 0.533 µM)	–
CC(C)[C@H](NC(=O)c1ccc2ccccc2n1)C(=O)N[C@@H](Cc1ccccc1)C(O)[C@H](Cc1ccccc1)NC(=O)[C@H](NC(=O)c1ccc2ccccc2n1)C(C)C (stereo partly drawn)	1.6 nM	2100 nM	0.23 µg/mL (≈ 0.295 µM)	> 100000 nM
CC(C)[C@H](NC(=O)OCc1cccnc1)C(=O)N[C@@H](Cc1ccccc1)[C@@H](O)[C@H](O)[C@H](Cc1ccccc1)NC(=O)[C@H](NC(=O)OCc1cccnc1)C(C)C	< 1 nM	–	0.5 µg/mL (≈ 0.65 µM)	–
CC(C)[C@H](NC(=O)c1cc2ccccc2[nH]1)C(=O)N[C@@H](Cc1ccccc1)[C@@H](O)[C@@H](O)[C@H](Cc1ccccc1)NC(=O)[C@H](NC(=O)c1cc2ccccc2[nH]1)C(C)C	< 1 nM	70 nM	–	49000 nM
